Data set [1] has as its system A549. The data set can be described thus: Cell cycle arrest in human A549 cells assessed as accumulation at G2/M phase at 5.0 uM after 24 hrs by flow cytometry. The format is functional. The procedure, abridged:
(§1)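 A549 cells were exposed to DMSO or compound at 0.1, 1.0, 5.0 or 10.0 µM for 24 h. Cells were harvested, rinsed in PBS, fixed in 70% ethanol and stored at −20 °C. Staining used propidium iodide solution with 0.2 mg/mL RNase and 0.1% Triton X-100, at least 30 min at room temperature in the dark. Cell-cycle phases were read by flow cytometry.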
(In general: Flow cytometry measures light scatter and fluorescence of single cells or particles in a stream.)

Data set [2] is described as follows: Antiproliferative activity against human HepG2(2.2.1) cells after 72 hrs by XTT assay. In kind it is functional. The following applies: HepG2, 72 h. The procedure, abridged:
(§2)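 Cells were grown as monolayers in DMEM with 10% FBS, penicillin, streptomycin and amphotericin at 37 °C and 5% CO2. Plating was 5×10³ cells/well, with treatment for 72 h in 10% FBS medium, a medium change, then another day. XTT (1 mg/mL) plus PMS in serum-free medium was added for 4 h at 37 °C and read at 492 nm. Growth was taken as % of control (mean of n = 3). GI50 was taken from the linear portion of the curve as the 50% absorbance reduction.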
A general note: Tetrazolium assays rely on reduction of a dye to a coloured formazan, in cell work by metabolically active cells.

Data set [3] concerns A549. The data set can be described thus: Cell cycle arrest in human A549 cells assessed as accumulation at S phase at 1.0 uM after 24 hrs by flow cytometry. The format is functional. The procedure, abridged: as §1
For data set [4], the system named is A549. In words: Cell cycle arrest in human A549 cells assessed as accumulation at G1 phase at 0.1 uM after 24 hrs by flow cytometry. The format is functional. The procedure, abridged:
as §1

The test system of data set [5] is A549. In words: Cell cycle arrest in human A549 cells assessed as accumulation at subG1 phase at 5.0 uM after 24 hrs by flow cytometry. In kind it is functional. Summed up:
as §1

Data set [6] concerns A549. The data set can be described thus: Induction of apoptosis in human A549 cells assessed as DNA fragmentation after 24 hrs by agarose gel electrophoresis. In kind it is functional, cell-based. The procedure, abridged: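 A549 cells were treated at 1.0, 5.0 or 10.0 µM for 24 h and washed in PBS. Total genomic DNA was isolated with a kit and run on a 2.0% agarose gel in 1× TAE at 100 V.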

Data set [7] concerns A549. The data set can be described thus: Antiproliferative activity against human A549 cells after 72 hrs by XTT assay. The format is functional. Conditions: A549, 72 h. The procedure, abridged: as §2
Data set [8] concerns A549. The data set can be described thus: Cell cycle arrest in human A549 cells assessed as accumulation at S phase at 5.0 uM after 24 hrs by flow cytometry. The format is functional. Summed up:
as §1

Data set [9] relates to A549. In words: Cell cycle arrest in human A549 cells assessed as accumulation at G2/M phase at 0.1 uM after 24 hrs by flow cytometry. In kind it is functional. Summed up: as §1
Data set [10] relates to A549. The data set can be described thus: Induction of apoptosis in human A549 cells assessed as microtubule network damage at 10.0 uM after 24 hrs by immunofluorescence. The format is functional, cell-based. Summed up:
(§3)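 A549 cells on cover glasses were treated for 24 h, then fixed in 4% paraformaldehyde for 1 h. Glycine-PBS wash, then permeabilization with 2% FBS and 0.4% Triton X-100 for 15 min. Cells were stained with anti-β-tubulin monoclonal (1:1000, 4 °C overnight), then FITC anti-mouse IgG (1:200, 1 h, room temperature). DAPI was added for nuclei, and imaging was by confocal laser scanning microscopy.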

The subject of data set [11] is A549. In words: Cell cycle arrest in human A549 cells assessed as accumulation at G1 phase at 5.0 uM after 24 hrs by flow cytometry. The format is functional. The procedure, abridged:
as §1

The nature of data set [12]: Antiproliferative activity against human Hep3B cells after 72 hrs by XTT assay. The format is functional, Hep 3B2. The procedure, abridged: as §2
For data set [13], the system named is A549. In words: Induction of apoptosis in human A549 cells assessed as shrinkage in microtubule network at 1.0 uM after 24 hrs by immunofluorescence. In kind it is functional, cell-based. Summed up:
as §3

Data set [14] can be described thus: Antiproliferative activity against human H1299 cells after 72 hrs by XTT assay. Conditions: NCI-H1299, 72 h. The format is functional. Summed up: as §2
The test system of data set [15] is A549. In words: Induction of apoptosis in human A549 cells assessed as apoptotic bodies after 24 hrs by fluorescence microscopy. In kind it is functional, cell-based. Summed up: as §3
Data set [16] can be described thus: Cytotoxicity against human MRC5 cells after 72 hrs by XTT assay. The format is cell-based. Summed up: as §2
For data set [17], the system named is A549. In words: Cell cycle arrest in human A549 cells assessed as accumulation at subG1 phase at 1.0 uM after 24 hrs by flow cytometry. The format is functional. The procedure, abridged:
as §1

In data set [18] the test system is A549. In words: Induction of apoptosis in human A549 cells assessed as morphological changes after 24 hrs by fluorescence microscopy. The format is functional, cell-based. Summed up: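 A549 cells were treated with DMSO or compound at 1, 5 or 10 µM for 24 h at 37 °C, then photographed under a microscope.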
The next data set deals with HepG2. The data set can be described thus: Antiproliferative activity against human HepG2 cells after 72 hrs by XTT assay. In kind it is functional. Conditions: HepG2, 72 h. Summed up: as §2
For data set [19], the system named is A549. In words: Induction of apoptosis in human A549 cells assessed as PARP cleavage after 24 hrs by Western blot. In kind it is functional, cell-based. Summed up:
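Exponentially growing A549 cells were treated for 24 h, then lysed on ice for 30 min in Tris pH 7.5/NP-40 buffer with protease and phosphatase inhibitors. Protein was measured by Bradford, and 20 µg was resolved on 10% SDS–PAGE and transferred to PVDF. Blots were blocked in 5% milk, probed with anti-PARP (1:1000, 2 h) then HRP anti-rabbit (1:5000, 30 min), and reprobed for β-actin as a loading check.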
A general note: Immunoblotting shows a protein as a band on a membrane.

Data set [20] deals with A549. The data set can be described thus: Cell cycle arrest in human A549 cells assessed as accumulation at G2/M phase at 1.0 uM after 24 hrs by flow cytometry. In kind it is functional. Summed up: as §1
In data set [21] the test system is A549. The data set can be described thus: Cell cycle arrest in human A549 cells assessed as accumulation at G1 phase at 1.0 uM after 24 hrs by flow cytometry. In kind it is functional. Summed up:
as §1

Data set [22] concerns A549. In words: Cell cycle arrest in human A549 cells assessed as accumulation at S phase at 0.1 uM after 24 hrs by flow cytometry. The format is functional. Summed up: as §1
Data set [23] deals with A549. The data set can be described thus: Cell cycle arrest in human A549 cells assessed as accumulation at subG1 phase at 0.1 uM after 24 hrs by flow cytometry. The format is functional. The procedure, abridged:
as §1

SMILES strings stand for the structures. The source made the active and inactive calls. The calls are words filed in the database; no cut-off is given here.

As a reminder, the GI50 is the concentration at which growth is held to half of that of the control. A higher GI50 goes with less potent growth inhibition. As to `CN(C)CCCOc1ccc(-c2nc3ccc(OCCCN(C)C)cc3c3c2-c2ccc(OCCCN(C)C)cc2C3=O)cc1`, the Activity with A549 [1] is 15.8%; with A549 [3], 13.6%; in the data set on A549 [4], 73.9%; with A549 [5], 17.1%; in the data set with A549 [8], 12.3%; with A549 [9] it was 9.8%. The Activity with A549 [11] is 71.9%; in the data set with A549 [17], 2%; with A549 [19] it was “Dose-dependent effect”; in the data set on A549 [20], 11%; in the data set with A549 [21], 75%; with A549 [22], 16.3%. The Activity in the data set with A549 [23] came out at 1.5%. For the same compound, the GI50 in data set [2] came to 4.25 µM; with A549 [7], 0.68 µM; in data set [12], 4.44 µM; in data set [14], 5.18 µM; in the data set with HepG2, 0.6 µM. Further, the result in the data set with A549 [6], in the data set on A549 [10], in the data set with A549 [13], with A549 [15] and in the data set with A549 [18] was Active. In data set [16], this compound registered a GI50 at 72 h of 6.2 µM.

Source of the values: ChEMBL document CHEMBL1152640, “Synthesis and antiproliferative evaluation of 6-arylindeno[1,2-c]quinoline derivatives” (Bioorg Med Chem, 2009).
